{"data": "Published values of several laboratories", "medium": "plasma", "note": "Protocols differ between the studies behind these lines."}
{"SMILES": "COc1ccc(F)cc1C(=O)NCc1ccc(-c2nn([C@@H](C)C(F)(F)F)c(N)c2C(N)=O)cc1", "species": "male human", "route": "intravenous", "dose": "22 µg", "quantity": "Vd", "result": "0.54 L/kg"}
{"SMILES": "C=CC(=O)NC1CCN(c2ncc3ncnc(Nc4ccc(Oc5ccc6c(c5)ncn6C)c(C)c4)c3n2)CC1", "species": "male human", "route": "intravenous", "dose": "100 µg", "setting": "single dose, healthy volunteers", "quantity": "Vd", "result": "391 L"}
{"SMILES": "COc1ccc2c(c1)CN(C(=O)CCN1CCC(Cc3ccccc3)CC1)CC[S@@+]2[O-]", "species": "male human", "route": "intravenous", "dose": "0.4 mg/kg", "setting": "healthy volunteers", "quantity": "Vd", "result": "46.3 L"}
{"SMILES": "N#Cc1cccc(-c2ccc3ncc(-c4cc(F)cc(F)c4)c(N4CCC(N)CC4)c3c2)c1O", "species": "human", "route": "intravenous", "dose": "50 µg", "quantity": "Vd", "result": "220 L"}
{"SMILES": "C=CC(=O)N1C[C@H](Nc2ncnc3[nH]ccc23)CC[C@@H]1C", "species": "human", "route": "oral", "dose": "30 mg", "quantity": "Vd/F", "result": "183 L"}
{"SMILES": "OC[C@H]1O[C@@H](c2cc(Cc3ccc(C4CC4)cc3)c(Cl)c3c2CCO3)[C@H](O)[C@@H](O)[C@@H]1O", "species": "human", "route": "oral", "dose": "0.3 mg", "setting": "single dose, fed", "quantity": "Vd/F", "result": "177 L"}
{"SMILES": "CC(C)c1nc(N(C)S(C)(=O)=O)nc(-c2ccc(F)cc2)c1/C=C/[C@@H](O)C[C@@H](O)CC(=O)O", "species": "human", "route": "oral", "dose": "10 mg", "quantity": "Vd/F", "result": "8020 L"}
{"SMILES": "C[C@@H](Oc1ccc(S(C)(=O)=O)cc1C(=O)N1C[C@@H]2C[C@]2(c2cc(C(F)(F)F)on2)C1)C(F)(F)F", "species": "human", "route": "oral", "dose": "10 mg", "setting": "single dose, fed", "quantity": "Vd/F", "result": "247 L"}
